Measurements of several laboratories.
Compare with care: the assays were run in different laboratories.
HTR2C: 5-hydroxytryptamine receptor 2C (HTR2C, Homo sapiens, UniProt P28335)

Compound	target	observed	action	method	tested at	quantity	value
CC(C)CC(=O)OC[C@H]1O[C@@](C#N)(c2ccc3c(N)ncnn23)[C@H](O)[C@@H]1O	B2 bradykinin receptor (BDKRB2, Homo sapiens, UniProt P30411)	cell-free assay			20 µM	inhibition	-2%
Nc1ncnc2c1ncn2[C@@H]1O[C@H](C[C@@H](N)CC[C@H](N)C(=O)O)[C@@H](O)[C@H]1O	mRNA cap guanine-N(7) methyltransferase (RNMT, Homo sapiens, UniProt O43148)	enzyme activity	inhibitor		12.5 µM	inhibition	61.8%
COc1cc2c(cc1OC)-c1c(OC)c(OC)cc3c1[C@H](C2)N(C)CC3	HTR2C	ligand displacement		radioligand	10 µM	inhibition	79%
O=P(O)(O)O[C@H]1[C@H](OP(=O)(O)O)[C@@H](OP(=O)(O)O)[C@H](OP(=O)(O)O)[C@@H](OP(=O)(O)O)[C@H]1OP(=O)(O)O	Toxin B (tcdB, Clostridioides difficile, UniProt P18177)	binding		ITC		residence time	0.4 min
COc1cc(CCNC(C)c2ccccc2)c(OC)cc1C#N (stereo not shown)	HTR2C	calcium signal	agonist			Emax	41%
COc1cc2c3c(c1OC)-c1c(OC)ccc(Cl)c1CC3N(C)CC2 (racemic)	HTR2C	ligand displacement		radioligand	10 µM	inhibition	80%
COc1cc(CCNCc2ccccc2O)c(OC)cc1C#N	HTR2C	G protein activation	agonist	BRET		Emax	122%
[2H]c1c([2H])c([C@]2([2H])CCCN2C(=O)C(C)(C)Oc2ccc3cn[nH]c3c2)c([2H])c([2H])c1C([2H])([2H])[2H]	Tyrosine-protein kinase receptor TYRO3 (TYRO3, Homo sapiens, UniProt Q06418)	binding		competition with immobilised ligand	1 µM	remaining binding	57%
COc1cc2c3c(c1OC)-c1c(cccc1OC)CC3N(C)CC2 (racemic)	5-hydroxytryptamine receptor 2B (HTR2B, Homo sapiens, UniProt P41595)	ligand displacement		radioligand	10 µM	inhibition	86%
COc1cc(CCNC(C)c2ccccc2O)c(OC)cc1Br (stereo not shown)	HTR2C	calcium signal	agonist			Emax	92%
